A selection: hits, their analogues and other compounds. The true share with any hit is near 1.7%.
Vif inh: blocks HIV Vif function; hit rate 0.35% among 340,000; inhibition, % at 7.49 µM; HEK293T cells, Vif self-association by quenched fluorescence, imaging, 24 h; in the data active = inhibition above about 50%, passing the limit was not always enough
Statin myotox sup: protects C2C12 myotubes from simvastatin toxicity | hit rate 0.78% among 330,000 | ATP luminescence, 48 h; scaled: DMSO 0, geranylgeraniol control 100 | rescue of ATP level, % at 7.49 µM;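 active = mean ATP rescue above about 67%, or every replicate alone reaching that limit, limit read from the data, passing the limit was not always enough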;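 note: myotubes were challenged with 10 µM simvastatin during compound exposure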
SR-BI DiI-HDL act: activators of SR-BI mediated HDL lipid uptake | hit rate 0.096% among 320,000 | AID 504775 | activation, % at 12.5 µM | CHO ldlA[mSR-BI] cells, DiI-HDL uptake fluorescence, 3 h; 100 = double the neutral-control signal;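 active = mean replicate activation of at least 60% and every replicate at or above 60%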;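 note: 0% = median plate neutral-control signal and 100% = twice that signal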
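Assay system: LDL receptor-deficient CHO ldlA cells overexpressing murine SR-BI / Medium: BSA-supplemented, HEPES-buffered Ham's F12, pH 7.4 / Probe or stimulus: DiI-labelled HDL at 10 µg/mL final / Timing: compound with DiI-HDL co-incubation, 3 h at 37 °C / Technique: bottom-read cell fluorescence after medium removal, ex 550/em 595 nm / Measure: HDL uptake via cellular fluorescence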
SR-BI DiI inh: mouse SR-BI HDL lipid transfer inhibition; Q61009; ldlA[mSR-BI] CHO cells, DiI-HDL uptake fluorescence, 3 h; inhibition, % at 12.5 µM; hit rate 0.96% among 320,000;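 active = mean replicate inhibition of at least 70% and a set share of replicates each scoring 70 or more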;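 note: 0% = median of neutral control wells and 100% = median of positive control wells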
Target sequence (Q61009 whole entry, looked up): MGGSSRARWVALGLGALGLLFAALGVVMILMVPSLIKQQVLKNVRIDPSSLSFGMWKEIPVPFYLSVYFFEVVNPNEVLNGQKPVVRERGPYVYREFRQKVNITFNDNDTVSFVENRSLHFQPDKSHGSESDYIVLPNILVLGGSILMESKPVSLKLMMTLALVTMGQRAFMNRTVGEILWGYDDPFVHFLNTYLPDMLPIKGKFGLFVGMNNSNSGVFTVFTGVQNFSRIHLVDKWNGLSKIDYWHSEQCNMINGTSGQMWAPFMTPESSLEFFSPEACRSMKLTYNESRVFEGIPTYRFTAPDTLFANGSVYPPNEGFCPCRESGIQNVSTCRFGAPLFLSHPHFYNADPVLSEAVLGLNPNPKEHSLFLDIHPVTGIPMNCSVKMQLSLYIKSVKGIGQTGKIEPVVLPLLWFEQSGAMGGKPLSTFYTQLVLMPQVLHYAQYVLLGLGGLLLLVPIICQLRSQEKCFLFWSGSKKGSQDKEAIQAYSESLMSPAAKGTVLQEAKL
Starred values were filed as active, the others as inactive; ? = inconclusive; nt = not tested or not shown.

SMILES | Vif inh | Statin myotox sup | SR-BI DiI-HDL act | SR-BI DiI inh
O=C(N[C@@H]1CC[C@H](CCNC(=O)C2CCOCC2)O[C@H]1CO)c1ccncc1 | nt | 17 | nt | nt
CCNc1nc(OC)nc(SCC(N)=O)n1 | -1 | 69* | ? | -82
CCOc1cc(NC(=O)C2CC2)c(OCC)cc1NC(=O)c1cc(OC)c(OC)c(OC)c1 | -4 | 5 | -23 | 23
COc1ccc(OCC(=O)N2CCN(c3nnc(-c4ccc(C)cc4)c4ccccc34)CC2)cc1 | -1 | 12 | -77 | 77*
Cc1cc(C)nc(NS(=O)(=O)c2ccc(N)cc2)n1 | 2 | 5 | 20 | -20
COc1cc(Br)c(-c2sc(Nc3ccccc3)n[n+]2-c2ccc(F)cc2)cc1OC | 17 | 135* | -3 | 3
O=C(CSc1nnc(NC2CCCCC2)s1)Nc1ccc2c(c1)C(=O)c1ccccc1C2=O | -5 | nt | -73 | 73*
COc1cccc(C(CC(=O)NCc2ccco2)NS(=O)(=O)c2ccc(C)cc2)c1OC (configuration not stated) | 7 | 100* | 3 | -3
Cc1cccc(NC(=O)c2onc3c2CCCC3)n1 | -14 | nt | nt | nt
C[C@@H]1CN([C@H](C)CO)C(=O)Cc2cc(NC(=O)Nc3ccc(F)cc3)ccc2O[C@@H]1CN(C)S(=O)(=O)c1ccccc1 | nt | 1 | nt | nt
COc1ccc(/C=N/Nc2ccc([N+](=O)[O-])cc2)cc1Cn1cc([N+](=O)[O-])cn1 | 98* | -69 | -95 | 95*
COc1ccc(-c2nc(NC(=O)c3ccccc3)sc2-c2ccc([N+](=O)[O-])cc2)cc1 | 4 | nt | -79 | 79*
COc1cc(C)c(-c2cc(C(=O)O)c(C)o2)cc1C(C)C | 15 | 95* | 7 | -7
Cc1cc(NC(=O)c2ccc(F)cc2F)n(-c2nc3ccccc3[nH]2)n1 | -15 | -20 | -38 | 38
CC1CCc2nc(NC(=O)CN3CCOCC3)sc2C1 (configuration not stated) | 2 | 0 | 20 | -20
COc1ccc(C#Cc2cnc3c(c2)C(=O)N([C@H](C)CO)C[C@H](C)[C@H](CN(C)CC2CCCC2)O3)cc1 | nt | 1 | nt | nt
CC(CCC(=O)O)C1CCC2C3CCC4C[C@H](O)CCC4(C)C3CC(=O)C12C (some centres not stated) | 53* | -14 | 32 | -32
Cc1ccc(S(=O)(=O)Nc2ccc3c(c2)CC(=O)N([C@H](C)CO)C[C@@H](C)[C@@H](CN(C)Cc2ccc(C(F)(F)F)cc2)O3)cc1 | nt | 67* | nt | nt
COc1cc(C2c3cc4c(cc3OC(NNC(N)=S)C2C)OCO4)cc(OC)c1OC (configuration not stated) | 56* | -38 | -60 | 60
COc1ccc(CN(C)C[C@H]2Oc3ccc(NS(=O)(=O)c4ccc(Cl)cc4)cc3CC(=O)N([C@@H](C)CO)C[C@@H]2C)cc1 | nt | 86* | nt | nt
Cc1cc(C(=O)NC2CCCCC2C)c2ccccc2n1 (configuration not stated) | 3 | -1 | 23 | -23
Cc1cccc(Nc2nc(-c3sc(C)nc3C)cs2)c1 | -1 | -38 | -85 | 85*
COc1cc2c(cc1OC)C(c1cc(OC)c(OC)c(OC)c1)NCC2 (configuration not stated) | -3 | 113* | 5 | -5
COc1ccc(CN(C)C[C@H]2Oc3c(NC(=O)c4nc5ccccc5s4)cccc3C(=O)N([C@H](C)CO)C[C@@H]2C)cc1 | nt | 14 | nt | nt
CCc1sc(NC(=O)c2cc3ccccc3oc2=O)nc1-c1cccs1 | 55* | -31 | -10 | 10
SMILES | Vif inh | Statin myotox sup | SR-BI DiI-HDL act | SR-BI DiI inh
COc1ccc(-c2[nH]ncc2CNCC(C)(C)N2CCOCC2)cc1F | -1 | 88* | 11 | -11
CCOc1ccccc1CNC(=O)C1CCN(S(=O)(=O)N2CCC(C)CC2)CC1 | nt | 7 | nt | nt
COc1cccc(C#Cc2cnc3c(c2)C(=O)N([C@H](C)CO)C[C@H](C)[C@@H](CN(C)C(=O)C2CCOCC2)O3)c1 | nt | -4 | nt | nt
CCNC(=O)Nc1ccc2c(c1)C(=O)N(C)[C@H]1CC[C@H](CC(=O)NCc3ccccc3F)O[C@H]1CO2 | nt | -16 | nt | nt
CCCCCC(=O)Nc1nc(C)c(-c2csc(Nc3cc(OC)ccc3OC)n2)s1 | -6 | -20 | -99 | 99*
O=C(C[C@H]1C=C[C@@H](NC(=O)c2ccc(F)cc2)[C@@H](CO)O1)NCCc1ccccc1 | nt | 0 | nt | nt
CCOC(=O)N1CCN(c2c(N3CCN(C(=O)OCC)CC3)c(=O)c2=O)CC1 | -5 | 4 | nt | nt
COc1ccccc1N1CCN(Cc2nc3ccccc3[nH]2)CC1 | 6 | -1 | -2 | 2
O=C(CC1CC1)Nc1ccc2c(c1)[C@@H]1C[C@H](CC(=O)NC3CCCC3)O[C@H](CO)[C@@H]1O2 | nt | -2 | nt | nt
C[C@H](CO)N1C[C@H](C)[C@@H](CN(C)Cc2ccc(C(F)(F)F)cc2)Oc2ccc(NC(=O)CCCCCC(=O)Nc3ccccc3N)cc2CC1=O | nt | 106* | nt | nt
CCCCOc1ccc(C(=O)Nc2cccc(-n3cnnn3)c2)cc1OC | -8 | -14 | -75 | 75*
CCOc1cc(/C=N/NC(=O)c2nnn(-c3nonc3N)c2C)ccc1OCc1ccc(F)cc1 | 5 | -13 | nt | 58
C/C=C/c1ccc2c(c1)O[C@@H](CN(C)C(=O)c1cnccn1)[C@H](C)CN([C@@H](C)CO)S2(=O)=O | nt | 4 | nt | nt
CCC(C)[C@@H](CN(N=O)[C@@H](Cc1ccccc1)CN(C)N=O)N(CCc1ccccc1)N=O (some centres not stated) | -8 | -5 | 68* | -68
CC(=O)N(C)C[C@H]1Oc2cc(C#Cc3ccncc3)ccc2S(=O)(=O)N([C@@H](C)CO)C[C@H]1C | nt | -2 | nt | nt
COC(=O)c1ccc2nc3c(cc2c1)[C@@H]1CCN2C(=O)CCC[C@H](C3)[C@H]12 | 0 | 19 | -16 | 16
COC(=O)c1c(-c2ccc(OC)cc2)sc2cc3c(cc12)OCO3 | 3 | 19 | -12 | 12
COc1ccc(C2CC3(O)CC(C#N)(C(=O)N3)C2(C#N)C#N)cc1 (configuration not stated) | -27 | nt | -9 | 9
COc1ccc(CCNC(=O)Cn2nnc(C(=O)Nc3ccc(Br)cc3)c2N)cc1OC | -4 | -1 | -52 | 52
Cc1cc(N2CCN(c3nnnn3-c3ccccc3)CC2)n2ncnc2n1 | 22 | 111* | 14 | -14
O=c1cc2oc3cc(O)c(O)cc3c(-c3ccccc3O)c-2cc1O | 12 | nt | -27 | 27
CCCCCCC(=O)Nc1nc(C)c(-c2csc(Nc3cc(OC)ccc3OC)n2)s1 | 4 | -14 | -106 | 106*
NC1=NC(=Nc2ccccc2)c2ccccc21 | -6 | 134* | 5 | -5
O=C(Nc1ccc(N2CCCC2)cc1)c1cccc(-c2cc3ccccc3oc2=O)c1 | -6 | 15 | -90 | 90*
O=C1NC(=Nc2ccc(Cl)cc2)/C(=C/c2ccco2)S1 | -10 | -1 | -82 | 82*
Cc1ccccc1N(CC(=O)NC1CCCC1)C(=O)CS(=O)CC(=O)Nc1ccc2c(c1)OCO2 (configuration not stated) | 2 | 127* | -22 | 22
Cc1ccc(S(=O)(=O)NCCc2ccncc2)cc1 | -1 | nt | 17 | -17
CCOc1cc(N(CC)CC)ccc1/C=C(/C#N)c1nc2ccccc2[nH]1 | nt | -60 | -109 | 109*
COc1ccc(S(=O)(=O)N(C)C[C@@H]2OCc3ccccc3-c3c(n(C)c4ccccc34)C(=O)N([C@@H](C)CO)C[C@@H]2C)cc1 | nt | 12 | nt | nt
COc1cc(/C=C/C(=O)OCC(=O)N(C)Cc2ccccc2)ccc1O | 51* | 2 | -18 | 18

Source: PubChem
